16 compounds from ChEMBL document CHEMBL1157084, “Exploring the structural requirements for inhibition of the ubiquitin E3 ligase breast cancer associated protein 2 (BCA2) as a treatment for breast cancer” (J Med Chem, 2010) can be followed below.

Active and inactive are the calls of the source. No cut-off for these calls is given here.

For test [1], the system named is MCF7. The test is described as follows: Antiproliferative activity against human MCF7 cells expressing BCA2 and estrogen receptor after 72 hrs by MTT assay. It is filed as functional, cell-based. Conditions: MCF7, 72 h. The method in brief:
(§1)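 Each compound run in triplicate; actives repeated in three independent experiments, IC50 read from growth curves as mean ± SD. Cells in RPMI 1640 + 10% heat-inactivated FBS (MDA-MB-231/ER also with 1 mg/mL G418; MCF10A in MEGM), 37 °C, 5% CO2, exponential phase.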

The subject of test [2] is MDA-MB-231. As to the kind of experiment: Antiproliferative activity against BCA2 and ER deficient human MDA-MB-231 cells after 72 hrs by MTT assay. It counts as functional, cell-based. The following applies: MDA-MB-231, 72 h. Summed up: as §1
Test [3] concerns MDA-MB-231. As to the kind of experiment: Antiproliferative activity against human MDA-MB-231 cells expressing BCA2 and ERalpha after 72 hrs by MTT assay. Conditions: MDA-MB-231, 72 h. It is filed as functional, cell-based. The method in brief:
as §1

In another test the test system is T47D. As to the kind of experiment: Antiproliferative activity against human T47D cells expressing BCA2 and estrogen receptor after 72 hrs by MTT assay. It counts as functional, cell-based. The method in brief:
as §1

The nature of test [4]: Antiproliferative activity against human MCF10A cells after 72 hrs by MTT assay. It counts as cell-based. The following applies: MCF-10A. Summed up:
as §1

The species entered for test [5] is Homo sapiens. As to the kind of experiment: Inhibition of wild type human recombinant His-BCA2 autoubiquitination expressed in Escherichia coli at 50 uM after 30 mins by Western blotting in presence of human recombinant E2 UbcH5b. The method in brief: (§2)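 10 ng E. coli-expressed His-BCA2 preincubated 30 min at room temperature with compound (final 5 or 50 μM, DMSO stocks). Then added ATP, 1 μg ubiquitin, 20 ng rabbit E1 and 20 ng UbcH5b in Tris HCl pH 8.0 with DTT and MgCl2. Reaction 1 h at 30 °C, then SDS-PAGE on 4–20% gel and immunoblot with anti-ubiquitin antibody.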

The species named for test [6] is Homo sapiens. As to the kind of experiment: Inhibition of wild type human recombinant His-BCA2 autoubiquitination expressed in Escherichia coli at 5 uM after 30 mins by Western blotting in presence of human recombinant E2 UbcH5b. Summed up:
as §2

Test [7] concerns the target E3 ubiquitin-protein ligase Mdm2 (Homo sapiens) (UniProt Q00987). As to the kind of experiment: Inhibition of recombinant RING-E3 ligase Mdm2 autoubiquitination at 5 to 50 uM after 30 mins by Western blotting in presence of human recombinant E2 UbcH5b.
Test [8] deals with T1, Aldehyde dehydrogenase 1A1 (Homo sapiens) (UniProt P00352).
T1 sequence (whole entry): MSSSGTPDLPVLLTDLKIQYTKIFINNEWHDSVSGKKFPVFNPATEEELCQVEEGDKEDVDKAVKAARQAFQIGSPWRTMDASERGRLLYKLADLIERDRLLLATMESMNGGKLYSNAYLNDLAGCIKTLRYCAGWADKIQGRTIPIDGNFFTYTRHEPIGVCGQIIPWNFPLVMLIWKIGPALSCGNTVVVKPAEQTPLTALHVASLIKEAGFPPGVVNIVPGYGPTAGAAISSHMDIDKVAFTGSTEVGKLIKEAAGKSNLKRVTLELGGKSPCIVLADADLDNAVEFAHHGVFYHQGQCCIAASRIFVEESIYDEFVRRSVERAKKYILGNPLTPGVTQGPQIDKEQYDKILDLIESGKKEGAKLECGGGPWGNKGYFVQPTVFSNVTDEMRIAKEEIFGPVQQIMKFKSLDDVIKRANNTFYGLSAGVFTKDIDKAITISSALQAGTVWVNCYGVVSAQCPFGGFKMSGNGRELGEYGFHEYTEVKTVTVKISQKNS
The test is described as follows: Inhibition of ALDH1 in human K562 cells at 15 uM after 45 mins by flow cytometry based method relative to bodipy-aminoacetaldehyde. It counts as cell-based.

The test system of the next test is K562. As to the kind of experiment: Percentage of ALDH+ cells in human K562 cells at 15 uM after 45 mins by flow cytometry based method. Conditions: K562, 0.75 h.
For test [9], the system named is MCF7. The test is described as follows: Antiproliferative activity against human MCF7 cells expressing BCA2 and estrogen receptor at IC50 concentration after 5 days by MTT assay in presence of 75 uM to 600 nM zinc chloride. It counts as functional, cell-based. The method in brief:
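MCF-7 cells (BCA2+, ER+) grown in RPMI 1640 with 10% heat-inactivated FBS, 37 °C, 5% CO2, used in exponential growth. Drug given with zinc chloride across 600 nM–75 μM for 5 days, then MTT read-out. Vehicle-treated cells without ZnCl2 or drug set as 100% growth.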

Test [10] relates to MCF7. The test is described as follows: Reduction of BCA2 protein expression in human MCF7 cells at IC100 after 16 hrs by Western blotting. It counts as functional, cell-based.
For test [11], the system named is MCF7. As to the kind of experiment: Reduction of BCA2 protein expression in human MCF7 cells at IC100 after 16 hrs by Western blotting in presence of cyclohexamide. It counts as functional, cell-based.
Test [12] concerns MCF7. The test is described as follows: Reduction of BCA2 protein expression in human MCF7 cells at IC100 after 16 hrs by Western blotting in presence of cyclohexamide and MG132. It is filed as functional, cell-based.
In test [13] the test system is MCF7. As to the kind of experiment: Reduction of BCA2 protein expression in human MCF7 cells at IC100 after 16 hrs by Western blotting in presence of MG132. It counts as functional, cell-based.

Chain of E3 ubiquitin-protein ligase Mdm2 (Homo sapiens) (Q00987 whole entry, looked up): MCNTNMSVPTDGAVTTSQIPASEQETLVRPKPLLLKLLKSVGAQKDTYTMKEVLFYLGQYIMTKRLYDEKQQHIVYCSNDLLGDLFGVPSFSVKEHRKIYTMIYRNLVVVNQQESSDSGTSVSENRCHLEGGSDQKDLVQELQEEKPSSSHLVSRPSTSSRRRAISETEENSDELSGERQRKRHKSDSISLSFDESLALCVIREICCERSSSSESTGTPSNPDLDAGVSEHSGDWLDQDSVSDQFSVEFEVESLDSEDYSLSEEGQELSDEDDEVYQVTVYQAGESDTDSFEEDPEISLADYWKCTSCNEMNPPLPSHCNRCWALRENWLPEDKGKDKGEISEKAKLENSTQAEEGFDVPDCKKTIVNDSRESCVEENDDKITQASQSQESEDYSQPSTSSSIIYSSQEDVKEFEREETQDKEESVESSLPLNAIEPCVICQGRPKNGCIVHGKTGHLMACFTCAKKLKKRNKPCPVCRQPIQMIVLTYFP

Take `S=C(SSC1CCCCC1)N1CCCC1`: the IC50 was 1400 nM in the test with MCF7 [1]; 4700 nM in the test on MDA-MB-231 [2]; 250 nM in the test on MDA-MB-231 [3]; 1350 nM in the test with T47D; > 10000 nM in test [4].
On the same counts, the results for `C1CN(SSN2CCOCC2)CCO1` [DITHIODIMORPHOLINE] are > 10000 nM, > 10000 nM, > 10000 nM, > 10000 nM and > 10000 nM.
On to `CCN(CC)C(=S)SSC1CCCCC1` [CYCLOHEXYL DIETHYLCARBAMO(DITHIOPEROXO)THIOATE], for which the IC50 in the test on MCF7 [1] is 300 nM; in the test on MDA-MB-231 [2] it was 960 nM; with MDA-MB-231 [3], 280 nM; with T47D, 180 nM; in [4], > 10000 nM.
`S=C(SSC(=S)N1CCCC1)N1CCCC1` [BIS(PYRROLIDINYLTHIOCARBONYL)DISULFIDE]: the IC50 in the test with MCF7 [1] was 380 nM; with MDA-MB-231 [2] it was > 10000 nM; with MDA-MB-231 [3] it was 250 nM; in the test on T47D it was 280 nM; in [4], > 10000 nM. The result in the test listed under Homo sapiens [5] was Active. Besides, the outcome (in the test filed under Homo sapiens [6]; in test [7]) was inactive. This compound displayed an inhibition in test [8] of 3.4%. The same compound showed an ALDH+ cells (%) at 15 µM in the test on K562 of 39%.
As to `CCN(CC)C(=S)SSCCO`, the IC50 with MCF7 [1] was 500 nM; in the test on MDA-MB-231 [3], 2750 nM; in the test on T47D it was 300 nM; in [4] it was > 10000 nM. Moreover, the result in the test filed under Homo sapiens [5] was Active. Further, the outcome (in the test filed under Homo sapiens [6]; in test [7]) was inactive. This compound came in with an inhibition in test [8] of 8.6%.
With `CCCCCCSSC(=S)N(CC)CC` [DIETHYLCARBAMO(DITHIOPEROXO)THIOATE], the IC50 in the test with MCF7 [1] was 430 nM; with MDA-MB-231 [2] it was > 10000 nM; in the test with MDA-MB-231 [3], 350 nM; in the test on T47D, 230 nM; in test [4], > 10000 nM. Moreover, the outcome (in the test with MCF7 [9]; in the test listed under Homo sapiens [6]; in test [7]) was inactive. For the same compound, the result in the test listed under Homo sapiens [5], in the test with MCF7 [10], in the test on MCF7 [11], with MCF7 [12] and with MCF7 [13] was Active. This compound displayed an inhibition in test [8] of 9.8%. For the same compound, in the test with K562, the ALDH+ cells (%) at 15 µM is 36.5%.
As for `CCN(CC)C(=S)SSC(C)C` [ISOPROPYL DIETHYLCARBAMO(DITHIOPEROXO)THIOATE], the IC50 is 390 nM in the test with MCF7 [1]; 960 nM in the test with MDA-MB-231 [2]; 250 nM with MDA-MB-231 [3]; 230 nM with T47D; > 10000 nM in test [4].
With `CN1CCN(C(=S)SSC(=S)N2CCN(C)CC2)CC1`, the IC50 with MCF7 [1] was 350 nM; with MDA-MB-231 [2], 3000 nM; in the test with MDA-MB-231 [3], 290 nM; in the test on T47D, 330 nM; in [4], > 10000 nM.
Regarding `CCN(CC)C(=S)SSc1ccc(C(=O)O)cc1`, the IC50 in the test with MCF7 [1] was 500 nM; with MDA-MB-231 [2] it was 6300 nM; with MDA-MB-231 [3], 550 nM; with T47D, 150 nM; in test [4], > 10000 nM.
For `CCCCSSC(=S)N1CCCCC1`, the IC50 was 650 nM in the test on MCF7 [1]; 8000 nM in the test on MDA-MB-231 [2]; 390 nM with MDA-MB-231 [3]; 350 nM in the test with T47D; > 10000 nM in test [4].
Regarding `CCCCSSC(=S)N(CC)CC` [BUTYL DIETHYLCARBAMO(DITHIOPEROXO)THIOATE], the concentration for half-maximal inhibition (IC50) in the test on MCF7 [1] was 400 nM; with MDA-MB-231 [2], 7400 nM; in the test with MDA-MB-231 [3] it was 300 nM; with T47D, 150 nM; in test [4], > 10000 nM.
Compound `Cc1cc(C)n2c1C=C1C=CC(CCC(=O)NCC=O)=[N+]1[B-]2(F)F` came in with an inhibition in [8] of 0%. Further, in the test with K562, the ALDH+ cells (%) at 15 µM stood at 40.4%.
Consider `CCC(C)SSC(=S)N(CC)CC` (stereo unspecified), for which the IC50 in the test with MCF7 [1] is 450 nM; with MDA-MB-231 [2], 6000 nM; in the test on MDA-MB-231 [3], 2100 nM; in the test with T47D, 200 nM; in test [4] it was > 10000 nM.
Turning to `CCN(CC)C(=S)SSC(=S)N(CC)CC`, the IC50 in the test on MCF7 [1] was 100 nM; in the test on MDA-MB-231 [2], > 10000 nM; in the test on MDA-MB-231 [3], 320 nM; with T47D, 170 nM; in test [4], 10000 nM. Further, the result (in the test on MCF7 [9]; in the test listed under Homo sapiens [6]; in [7]) was inactive. In addition, in the test listed under Homo sapiens [5], the result was Active. This compound had an inhibition in [8] of 57.3%. In the test with K562, this compound showed an ALDH+ cells (%) at 15 µM of 17.3%.
With `S=C(SSC1CCCCC1)N1CCCCC1`, the IC50 is 600 nM with MCF7 [1]; 6700 nM in the test with MDA-MB-231 [2]; 2300 nM with MDA-MB-231 [3]; 250 nM in the test on T47D; > 10000 nM in [4].
`S=C(SSC(=S)N1CCCCC1)N1CCCCC1` [BIS(PIPERIDINYLTHIOCARBONYL)DISULFIDE]: the 50% inhibitory concentration (IC50) is 30 nM in the test with MCF7 [1]; > 10000 nM with MDA-MB-231 [2]; 590 nM in the test on MDA-MB-231 [3]; 270 nM with T47D; > 10000 nM in test [4]. Also, the outcome (in the test on MCF7 [9]; in the test listed under Homo sapiens [6]; in test [7]) was inactive. Moreover, the outcome in the test filed under Homo sapiens [5], in the test with MCF7 [10], in the test on MCF7 [11], in the test with MCF7 [12] and in the test with MCF7 [13] was Active. In addition, the inhibition in [8] was found to be 79.5%. This compound also gave an ALDH+ cells (%) at 15 µM in the test on K562 of 8.3%.
